Hits are enriched below; roughly 1.8% of the tested compounds scored in any of these assays.
CHRM4 PAM: CHRM4 positive allosteric modulation. P08173. CHO-K1 hM4/Gqi5, Fluo-8 calcium fluorescence, ACh EC20; 0% = ACh EC20, 100% = maximal ACh. activation, % at 3 µM. 0.4% of 360,000 active. AID 624126;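 active = activation above its plate's cutoff, the mean activation of sample wells plus 3 SD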
Target sequence (P08173 whole entry, looked up): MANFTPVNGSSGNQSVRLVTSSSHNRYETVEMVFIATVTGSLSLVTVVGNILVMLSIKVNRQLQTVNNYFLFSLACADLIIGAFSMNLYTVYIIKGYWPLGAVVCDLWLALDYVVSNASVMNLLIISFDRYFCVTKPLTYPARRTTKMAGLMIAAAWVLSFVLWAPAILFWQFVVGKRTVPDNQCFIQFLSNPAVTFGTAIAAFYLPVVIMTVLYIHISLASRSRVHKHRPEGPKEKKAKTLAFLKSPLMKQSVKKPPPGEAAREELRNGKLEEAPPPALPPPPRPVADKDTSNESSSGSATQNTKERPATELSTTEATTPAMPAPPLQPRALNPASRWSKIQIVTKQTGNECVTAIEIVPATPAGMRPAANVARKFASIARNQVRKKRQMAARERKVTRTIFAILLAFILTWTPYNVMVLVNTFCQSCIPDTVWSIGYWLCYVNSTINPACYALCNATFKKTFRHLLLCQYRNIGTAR
CHRM5 PAM: CHRM5 positive allosteric modulation. activation, % at 3 µM. P08912. 0.3% of 360,000 active. AID 624038. CHO-K1 hM5, Fluo-8 calcium, ACh EC20 PAM; 0% = ACh EC20, 100% = ACh EC100;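 active = activation above the run cutoff, the mean activation of all test compounds plus 3 SD, cut at about 18% in these data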
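Replicates: One well per compound, no replicates | System: Human M5 receptor in CHO-K1 cells | Benchmarks: Low control EC20 acetylcholine (0%), high control EC100 acetylcholine (100%) | Probe or stimulus: Acetylcholine, EC20 level | Times: Fluo-8 loading 80 min at 37 °C plus 30 min room temperature | Signal: Intracellular calcium via Fluo-8 fluorescence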
CHRM5 antagonist: blocks acetylcholine activation of human M5 receptor; AID 624040; 0.59% of 360,000 active; inhibition, % at 3 µM; P08912; CHO-hM5 cells, Fluo-8 calcium fluorescence, ACh EC80;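 active = inhibition above a per-plate cutoff, the mean of that plate's test compounds plus 3 SD, cut at about 27% in these data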;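 also: 0% = acetylcholine EC80 with DMSO and 100% = DMSO without agonist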
M4 antag: antagonists of human muscarinic M4 receptor (CHRM4); 0.73% of 360,000 active; P08173; inhibition, % at 3 µM; CHO-hM4 cells, ACh EC80, Fluo-8 calcium fluorescence;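 active = inhibition above its plate's cutoff, the mean inhibition of sample wells plus 3 SD, cut at about 27% in these data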;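 also: 0% = acetylcholine EC80 with DMSO and 100% = DMSO without agonist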
M4 ag: agonists of human muscarinic M4 receptor (CHRM4); activation, % at 3 µM; 0.14% of 360,000 active; CHO-K1 hM4/Gqi5, Fluo-8 calcium fluorescence; vehicle 0%, full acetylcholine response 100%;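 active = activation above the run mean over all test wells plus 3 SD, cut at about 32% in these data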;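 also: peak over basal fluorescence ratio per well then scaled between controls; 0% = DMSO wells and 100% = acetylcholine at EC100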
M5 ag: agonists of human muscarinic M5 receptor (CHRM5); AID 624037; P08912; 0.19% of 360,000 active; activation, % at 3 µM; CHO-K1 hM5 cells, Fluo-8 calcium fluorescence; 0% DMSO wells, 100% maximal acetylcholine response;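 active = activation above the run's mean over test compounds plus 3 SD, cut at about 23% in these data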;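 also: signal is peak over basal fluorescence ratio across the kinetic read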
Active calls of the source: *.

SMILES	CHRM4 PAM	CHRM5 PAM	CHRM5 antagonist	M4 antag	M4 ag	M5 ag
Cc1ccccc1C(O)(Cc1ccccc1)C1CN2CCC1CC2 (stereo not drawn)	-15	-30	92*	76*	4	-13
Nc1ccc2ccc3cccc[n+]3c2c1	-9	-3	-3	19	22	27*
C=CC12CN(C)C3C4COC(CC41)C1(C(=O)Nc4ccccc41)C32 (stereo not drawn)	2	-3	-1	5	0	-1
C[n+]1c(-c2ccccc2)c2cc(N)ccc2c2ccc(N)cc21	-10	-14	14	16	11	3
O=[N+]([O-])NC1=NCN(Cc2ccco2)CN1Cc1ccco1	6	19*	-5	-2	1	1
O=C1CN=C(c2ccccc2)c2cc([N+](=O)[O-])ccc2N1	-1	-2	1	-1	2	4
Cc1[nH]c2ccccc2c1CCN	1	19*	9	-6	2	-3
C[N+](C)(C)CC(=O)O	1	0	-6	-3	1	1
CCN(CC)CCCOC(=O)C(OC(C)C)(c1ccccc1)c1ccccc1	-16	-22	98*	83*	6	-4
O=C1CN=C(c2cc([N+](=O)[O-])ccc2Cl)c2cc([N+](=O)[O-])ccc2N1	14*	4	3	-3	1	1
CCOC(=O)[C@]12Cc3cc(OC)ccc3[C@H]1N(C1CCCCC1)C(=O)c1ccccc12	-2	9	3	20	-2	20
CN1CN=C(N[N+](=O)[O-])N(Cc2ccco2)C1	7	4	-3	4	0	-2
COc1ccc2c(c1)[C@@]13CCC=C[C@H]1[C@@H](C2)NCC3	3	2	-2	-10	2	0
CCOC(=O)[C@]12Cc3cc(Cl)ccc3[C@H]1N(C1CCCCC1)C(=O)c1ccccc12	1	12	2	30*	-2	24*
Cc1cccc(NP2(=O)NCCCN2)c1	2	6	0	-6	1	6

Source: PubChem BioAssay (The Scripps Research Institute Molecular Screening Center)
